Reference: article PMC5494147 (Bioorganic & medicinal chemistry, 2017)

Assays:
HDAC6 = target: T1, HDAC6 (Homo sapiens, UniProt Q9UBN7); settings: relative to the strongly inhibited isoforms; ref [5]–[6], [6c]; cited from earlier work
T1 sequence (Q9UBN7 1-1215): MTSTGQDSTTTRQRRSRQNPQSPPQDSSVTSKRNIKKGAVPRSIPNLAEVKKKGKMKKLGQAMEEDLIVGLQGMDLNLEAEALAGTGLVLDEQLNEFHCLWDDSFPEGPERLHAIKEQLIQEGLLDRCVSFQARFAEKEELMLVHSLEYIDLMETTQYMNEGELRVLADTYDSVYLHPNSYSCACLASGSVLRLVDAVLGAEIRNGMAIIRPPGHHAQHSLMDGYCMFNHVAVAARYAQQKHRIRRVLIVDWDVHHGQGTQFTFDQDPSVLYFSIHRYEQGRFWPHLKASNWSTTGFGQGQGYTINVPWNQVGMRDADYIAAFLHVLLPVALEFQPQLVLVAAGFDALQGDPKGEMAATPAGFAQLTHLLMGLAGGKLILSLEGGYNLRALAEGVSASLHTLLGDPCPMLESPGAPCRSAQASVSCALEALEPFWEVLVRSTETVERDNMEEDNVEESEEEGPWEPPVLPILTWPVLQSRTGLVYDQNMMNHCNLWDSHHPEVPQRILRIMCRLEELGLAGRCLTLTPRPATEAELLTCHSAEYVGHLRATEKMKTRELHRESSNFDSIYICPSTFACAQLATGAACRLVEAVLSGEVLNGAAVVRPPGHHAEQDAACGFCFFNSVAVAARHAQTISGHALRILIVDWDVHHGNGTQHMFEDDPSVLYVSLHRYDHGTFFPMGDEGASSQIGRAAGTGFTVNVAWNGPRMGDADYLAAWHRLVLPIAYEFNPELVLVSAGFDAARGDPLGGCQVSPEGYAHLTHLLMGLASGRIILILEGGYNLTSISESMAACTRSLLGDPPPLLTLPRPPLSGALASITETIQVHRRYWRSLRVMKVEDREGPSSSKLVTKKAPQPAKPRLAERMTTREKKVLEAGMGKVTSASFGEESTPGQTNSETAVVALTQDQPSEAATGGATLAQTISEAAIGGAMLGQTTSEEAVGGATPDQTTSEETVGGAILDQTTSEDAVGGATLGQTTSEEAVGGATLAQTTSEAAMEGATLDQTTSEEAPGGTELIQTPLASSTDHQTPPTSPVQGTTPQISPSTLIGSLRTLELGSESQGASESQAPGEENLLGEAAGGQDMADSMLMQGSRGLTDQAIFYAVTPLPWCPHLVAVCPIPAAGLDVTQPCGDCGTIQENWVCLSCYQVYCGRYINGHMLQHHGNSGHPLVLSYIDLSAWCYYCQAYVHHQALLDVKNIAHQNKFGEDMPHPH

HDAC8 = target: T2, HDAC8 (Homo sapiens, UniProt Q9BY41); settings: compared with HDACs 1–3; ref [5]–[6], [6c]; cited from earlier work
T2 sequence (Q9BY41 1-377): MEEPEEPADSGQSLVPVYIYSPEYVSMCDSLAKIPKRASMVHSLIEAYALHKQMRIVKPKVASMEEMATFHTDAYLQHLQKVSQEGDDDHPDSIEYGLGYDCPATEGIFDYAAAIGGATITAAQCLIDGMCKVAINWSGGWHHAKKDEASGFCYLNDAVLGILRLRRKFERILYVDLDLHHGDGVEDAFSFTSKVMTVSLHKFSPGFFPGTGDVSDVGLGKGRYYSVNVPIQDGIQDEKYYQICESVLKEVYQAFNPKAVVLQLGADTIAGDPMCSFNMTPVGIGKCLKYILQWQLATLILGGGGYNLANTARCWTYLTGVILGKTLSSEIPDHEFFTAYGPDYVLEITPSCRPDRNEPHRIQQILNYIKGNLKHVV

HDAC10 = target: T3, HDAC10 (Homo sapiens, UniProt Q969S8); settings: among class II isoforms; ref [5]–[6], [6c]; cited from earlier work
T3 sequence (Q969S8 1-669): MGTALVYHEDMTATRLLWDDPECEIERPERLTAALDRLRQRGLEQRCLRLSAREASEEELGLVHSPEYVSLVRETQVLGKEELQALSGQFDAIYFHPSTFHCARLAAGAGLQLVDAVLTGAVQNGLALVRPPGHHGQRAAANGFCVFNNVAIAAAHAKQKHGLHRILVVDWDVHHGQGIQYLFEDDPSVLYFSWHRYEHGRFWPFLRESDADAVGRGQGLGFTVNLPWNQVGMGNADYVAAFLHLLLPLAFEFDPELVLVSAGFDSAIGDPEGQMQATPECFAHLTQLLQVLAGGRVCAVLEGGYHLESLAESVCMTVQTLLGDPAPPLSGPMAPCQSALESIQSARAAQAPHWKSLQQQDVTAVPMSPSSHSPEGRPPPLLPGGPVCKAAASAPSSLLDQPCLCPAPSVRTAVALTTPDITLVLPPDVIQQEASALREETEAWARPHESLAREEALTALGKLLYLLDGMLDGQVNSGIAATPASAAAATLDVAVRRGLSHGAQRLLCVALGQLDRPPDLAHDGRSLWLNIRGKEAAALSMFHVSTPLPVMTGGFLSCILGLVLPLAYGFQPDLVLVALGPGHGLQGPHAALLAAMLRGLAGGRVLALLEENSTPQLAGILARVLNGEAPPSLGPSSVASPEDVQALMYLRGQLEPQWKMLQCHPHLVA

[1] = test system: histone H3 (Lys9/14) acetylation in HCT116 cells; experiment: Immunoblot analysis of histone hyperacetylation; format: cell-based; settings: HCT116, 8 h post-treatment
Procedure, shortened: (§1)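 Cells grown in DMEM with 10% FBS at 37 °C, 5% CO2; 4 × 10^5 cells seeded and incubated overnight. Treated 8 h with test compound at 0–10 μM final or 1% EtOH vehicle. Whole-cell lysates normalised by BCA; equal protein run on SDS-PAGE, transferred to PVDF, probed with anti-acetyl histone H3 antibody and β-actin, chemiluminescent detection.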

[2] = test system: histone H3 (Lys9/14) acetylation in MDA-MB-231 cells; experiment: Immunoblot analysis of histone hyperacetylation; format: cell-based; settings: MDA-MB-231, 8 h post-treatment
Procedure, shortened: as §1

HDAC11 = settings: ref [5]–[6], [6c]; cited from earlier work
sirtuins = experiment: HDAC enzyme inhibitory assay; format: biochemical; settings: up to concentrations of 10 μM
HDAC isoform 4 = HDAC isoform 4 (Homo sapiens, UniProt P56524); experiment: HDAC enzyme inhibitory assay; format: biochemical; settings: up to concentrations of 10 μM
Sequence of HDAC isoform 4 (P56524 whole entry, canonical isoform): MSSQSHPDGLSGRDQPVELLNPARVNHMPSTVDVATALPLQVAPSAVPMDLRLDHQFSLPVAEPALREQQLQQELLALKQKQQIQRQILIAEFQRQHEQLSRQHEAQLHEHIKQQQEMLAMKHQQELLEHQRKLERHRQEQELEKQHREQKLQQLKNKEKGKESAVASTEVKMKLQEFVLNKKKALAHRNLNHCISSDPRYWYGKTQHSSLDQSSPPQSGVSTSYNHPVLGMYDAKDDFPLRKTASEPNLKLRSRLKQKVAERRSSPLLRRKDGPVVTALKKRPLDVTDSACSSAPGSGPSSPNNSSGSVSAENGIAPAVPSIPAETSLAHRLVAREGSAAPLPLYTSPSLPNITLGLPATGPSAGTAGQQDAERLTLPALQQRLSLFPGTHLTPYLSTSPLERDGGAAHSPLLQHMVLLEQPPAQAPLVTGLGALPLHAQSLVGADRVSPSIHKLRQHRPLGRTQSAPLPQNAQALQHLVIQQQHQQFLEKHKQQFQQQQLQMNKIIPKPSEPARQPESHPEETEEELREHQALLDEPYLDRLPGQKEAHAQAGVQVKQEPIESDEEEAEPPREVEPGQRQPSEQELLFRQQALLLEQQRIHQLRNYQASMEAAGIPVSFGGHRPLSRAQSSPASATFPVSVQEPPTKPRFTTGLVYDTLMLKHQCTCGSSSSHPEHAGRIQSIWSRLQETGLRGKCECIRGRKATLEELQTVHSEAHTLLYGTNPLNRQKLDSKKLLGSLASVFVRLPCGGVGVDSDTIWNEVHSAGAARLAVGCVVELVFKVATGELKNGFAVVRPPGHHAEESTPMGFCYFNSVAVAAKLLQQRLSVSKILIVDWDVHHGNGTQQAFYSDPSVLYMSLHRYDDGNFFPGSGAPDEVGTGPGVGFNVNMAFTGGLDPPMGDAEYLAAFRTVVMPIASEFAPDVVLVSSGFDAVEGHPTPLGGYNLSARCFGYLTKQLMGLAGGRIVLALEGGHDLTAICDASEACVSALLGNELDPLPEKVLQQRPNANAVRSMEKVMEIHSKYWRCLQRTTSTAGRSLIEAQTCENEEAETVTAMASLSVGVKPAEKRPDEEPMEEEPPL

HDAC isoform 11 = target: T4, HDAC isoform 11 (Homo sapiens, UniProt Q96DB2); experiment: HDAC enzyme inhibitory assay; format: biochemical; settings: up to concentrations of 10 μM
T4 sequence (Q96DB2 1-347): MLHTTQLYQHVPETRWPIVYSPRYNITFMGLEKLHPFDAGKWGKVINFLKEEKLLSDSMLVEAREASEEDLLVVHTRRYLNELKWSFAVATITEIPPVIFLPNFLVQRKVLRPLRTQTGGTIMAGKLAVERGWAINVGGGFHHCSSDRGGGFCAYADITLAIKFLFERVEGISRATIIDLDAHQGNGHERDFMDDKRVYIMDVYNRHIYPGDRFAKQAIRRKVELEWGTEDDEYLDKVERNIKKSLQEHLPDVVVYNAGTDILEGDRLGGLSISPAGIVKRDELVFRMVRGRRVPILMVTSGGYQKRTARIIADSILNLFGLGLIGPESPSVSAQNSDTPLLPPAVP

HDAC isoform 7 = target: T5, HDAC isoform 7 (Homo sapiens, UniProt Q8WUI4); experiment: HDAC enzyme inhibitory assay; format: biochemical; settings: up to concentrations of 10 μM
T5 sequence (Q8WUI4 1-952): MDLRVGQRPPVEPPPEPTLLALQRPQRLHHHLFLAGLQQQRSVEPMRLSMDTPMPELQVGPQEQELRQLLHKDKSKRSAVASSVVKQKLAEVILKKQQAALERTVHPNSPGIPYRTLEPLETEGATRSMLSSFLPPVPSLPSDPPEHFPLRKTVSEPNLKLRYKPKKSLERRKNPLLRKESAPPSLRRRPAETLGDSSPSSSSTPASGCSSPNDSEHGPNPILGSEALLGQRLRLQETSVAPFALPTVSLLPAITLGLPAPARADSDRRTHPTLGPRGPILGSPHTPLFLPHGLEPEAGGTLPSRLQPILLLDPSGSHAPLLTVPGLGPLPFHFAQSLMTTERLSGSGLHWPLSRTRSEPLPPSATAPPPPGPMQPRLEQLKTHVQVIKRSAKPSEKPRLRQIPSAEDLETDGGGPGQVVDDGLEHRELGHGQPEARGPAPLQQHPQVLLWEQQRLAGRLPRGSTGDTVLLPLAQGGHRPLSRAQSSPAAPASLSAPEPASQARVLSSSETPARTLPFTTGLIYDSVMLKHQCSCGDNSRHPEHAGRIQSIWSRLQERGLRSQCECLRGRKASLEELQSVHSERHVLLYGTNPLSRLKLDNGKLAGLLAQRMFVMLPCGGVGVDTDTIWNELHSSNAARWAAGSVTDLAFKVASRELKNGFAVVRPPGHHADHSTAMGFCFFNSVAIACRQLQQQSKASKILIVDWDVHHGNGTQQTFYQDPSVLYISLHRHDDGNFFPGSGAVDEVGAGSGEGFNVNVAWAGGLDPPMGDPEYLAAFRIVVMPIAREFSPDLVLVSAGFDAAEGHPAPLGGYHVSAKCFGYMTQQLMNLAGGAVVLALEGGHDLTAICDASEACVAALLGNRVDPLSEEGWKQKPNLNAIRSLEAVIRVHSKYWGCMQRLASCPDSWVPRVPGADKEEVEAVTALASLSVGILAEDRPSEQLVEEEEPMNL

HDAC isoform 9 = HDAC isoform 9 (Homo sapiens, UniProt Q9UKV0); experiment: HDAC enzyme inhibitory assay; format: biochemical; settings: up to concentrations of 10 μM
Sequence of HDAC isoform 9 (Q9UKV0 whole entry, canonical isoform): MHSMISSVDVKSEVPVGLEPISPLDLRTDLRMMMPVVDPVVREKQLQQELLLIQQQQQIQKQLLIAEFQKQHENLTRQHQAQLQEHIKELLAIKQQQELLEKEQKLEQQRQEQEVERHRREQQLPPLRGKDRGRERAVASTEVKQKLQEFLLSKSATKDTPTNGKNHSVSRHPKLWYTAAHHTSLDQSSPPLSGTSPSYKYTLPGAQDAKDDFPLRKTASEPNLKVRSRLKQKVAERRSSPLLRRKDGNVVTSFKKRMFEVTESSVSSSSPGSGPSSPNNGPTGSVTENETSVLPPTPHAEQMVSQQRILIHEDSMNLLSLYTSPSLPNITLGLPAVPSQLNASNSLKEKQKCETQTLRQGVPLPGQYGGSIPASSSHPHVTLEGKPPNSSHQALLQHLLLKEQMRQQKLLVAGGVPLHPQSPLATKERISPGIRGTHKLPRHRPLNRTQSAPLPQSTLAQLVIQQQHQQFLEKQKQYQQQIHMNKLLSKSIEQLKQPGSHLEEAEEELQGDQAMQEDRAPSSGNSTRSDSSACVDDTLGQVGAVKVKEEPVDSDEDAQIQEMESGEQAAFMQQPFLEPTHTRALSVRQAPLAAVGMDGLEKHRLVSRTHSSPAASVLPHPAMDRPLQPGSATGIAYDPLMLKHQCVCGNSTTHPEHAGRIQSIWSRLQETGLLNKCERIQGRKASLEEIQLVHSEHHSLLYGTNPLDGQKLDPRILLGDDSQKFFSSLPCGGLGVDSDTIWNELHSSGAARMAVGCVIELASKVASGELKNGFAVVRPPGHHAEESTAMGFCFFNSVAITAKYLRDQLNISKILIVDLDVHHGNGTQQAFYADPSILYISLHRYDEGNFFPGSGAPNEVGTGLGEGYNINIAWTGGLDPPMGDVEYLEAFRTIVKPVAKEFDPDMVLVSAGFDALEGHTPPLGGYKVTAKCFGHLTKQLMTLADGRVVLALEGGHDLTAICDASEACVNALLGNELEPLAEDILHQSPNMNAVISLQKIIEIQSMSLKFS

For `CCCCCCCC(=O)SCC/C=C/[C@@H]1CC(=O)NCc2nc(cs2)C2=N[C@@](C)(CS2)C(=O)N[C@@H](C(C)C)C(=O)O1` [compound 5, largazole], the “potency in vitro against HDAC6” value (HDAC6) is given as “two orders of magnitude lower potency”, the HDAC8 inhibition (HDAC8) is given as “inhibited to a much lesser extent” and the “HDAC10 activity in vitro” value (HDAC10) is given as “severely compromised”. For the same molecule, the “histone H3 (Lys9/14) hyperacetylation” value [1] was “dose-dependent increase”, the “histone H3 (Lys9/14) hyperacetylation” value [2] was “dose-dependent increase” and the HDAC11 inhibition (HDAC11) was “strongly inhibited”.
In the case of `CC(C)[C@@H]1NC(=O)[C@]2(C)CSC(=N2)c2csc(n2)CNC(=O)C[C@@H](/C=C/CCS)OC1=O` [compound 6, largazole thiol], the “inhibitory activity against sirtuins” value (sirtuins) is reported as “None of the compounds tested, including largazole thiol 6, showed any inhibitory activity”, the “inhibitory activity against isoform 4” value (HDAC isoform 4) is reported as “None of the compounds tested, including largazole thiol 6, showed any inhibitory activity” and the “inhibitory activity against isoform 11” value (HDAC isoform 11) is reported as “None of the compounds tested, including largazole thiol 6, showed any inhibitory activity”. For the same molecule, the “inhibitory activity against isoform 7” value (HDAC isoform 7) was “None of the compounds tested, including largazole thiol 6, showed any inhibitory activity” and the “inhibitory activity against isoform 9” value (HDAC isoform 9) was “None of the compounds tested, including largazole thiol 6, showed any inhibitory activity”.
With `CC(C)[C@@H]1NC(=O)[C@]2(C)CSC(=N2)c2csc(n2)CNC(=O)C[C@@H](/C=C/CCC(=O)NO)OC1=O` [compound 7] the “histone H3 (Lys9/14) hyperacetylation” value [1] was “dose-dependent increase” and the “histone H3 (Lys9/14) hyperacetylation” value [2] was “dose-dependent increase”.
In the case of `CC(C)[C@@H]1NC(=O)[C@]2(C)CSC(=N2)c2csc(n2)CNC(=O)C[C@@H](/C=C/CCSCCS)OC1=O` [compound 8], the “histone H3 (Lys9/14) hyperacetylation” value [1] is reported as “dose-dependent increase” and the “histone H3 (Lys9/14) hyperacetylation” value [2] is reported as “dose-dependent increase”.
